Consider two compounds from ChEMBL document CHEMBL2424583, “Structure-activity relationship and in vitro and in vivo evaluation of the potent cytotoxic anti-microtubule agent N-(4-methoxyphenyl)-N,2,6-trimethyl-6,7-dihydro-5H-cyclopenta[d]pyrimidin-4-aminium chloride and its analogues as antitumor agents” (J Med Chem, 2013).

One may read the T/C as the result in the treated group divided by that in the control group, in per cent. As usually defined, the GI50 is the concentration at which growth is held to half of that of the control.

SMILES strings stand for the structures. Activity calls are given as the source filed them. The calls are words filed in the database; no cut-off is given here.

A short description of data set [1]: Relative resistance, ratio of IC50 for beta3 tubulin overexpressed in human HeLa cells to IC50 for human HeLa cells. A digest of the protocol: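 SRB antiproliferative assay on isogenic pairs: parental SK-OV-3 vs Pgp-overexpressing SK-OV-3 MDR-M6-6, and parental HeLa vs βIII-tubulin-transfected HeLa. IC50 is the mean ± SD of at least three independent experiments. Relative resistance (Rr) is the IC50 of the transduced line divided by the IC50 of the parental line.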

The test system of data set [2] is MDA-MB-231. Briefly: Antitumor activity against human MDA-MB-231 cells xenografted in athymic nude mouse assessed as net tumor log cell kill at 50 mg/kg, ip bid administered every other day started on day 14 followed by compound readministration every other day started on day 27. Format: functional. The settings on record: route intraperitoneal. A digest of the protocol: (§1)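 Female athymic nude mice were implanted sc with an MDA-MB-231T tumour fragment, and tumours were staged to about 125 mg. Drug was given ip in 10% DMSO in saline/Tween 80, with courses starting day 14 and repeated from day 27. There were 8 animals per treated group and 16 controls. Read-outs were body weight, deaths, median tumour mass as T/C, days to a predetermined size as T-C/C, and net log cell kill.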
(In general: Xenograft models place foreign cells or tissue in a host animal.)

Data set [3] concerns MDA-MB-231. Briefly: Antitumor activity against human MDA-MB-231 cells xenografted in athymic nude mouse assessed as net tumor log cell kill at 75 mg/kg, ip qd administered on day 14 for 5 days followed by compound readministration on day 27. Format: functional. The settings on record: route intraperitoneal. A digest of the protocol: as §1
Data set [4] has as its system Mus musculus. Briefly: Toxicity in athymic nude mouse xenografted in human MDA-MB-231 cells assessed as mortality at 75 mg/kg, ip qd administered every other day started on day 14 for 5 days followed by compound readministration on day 27. Format: organism-based. More on the design: dose 75 mg/kg, route intraperitoneal. The conditions noted are these: in vivo, 120 h. A digest of the protocol: as §1

For data set [5], the system named is Mus musculus. Briefly: Toxicity in athymic nude mouse xenografted in human MDA-MB-231 cells assessed as mortality at 50 mg/kg, ip qd administered on day 14 for 5 days followed by compound readministration on day 27. Format: organism-based. More on the design: dose 50 mg/kg, route intraperitoneal. The conditions noted are these: in vivo, 120 h. A digest of the protocol:
as §1

Data set [6] concerns MDA-MB-231. Kind of data set: Antitumor activity against human MDA-MB-231 cells xenografted in athymic nude mouse assessed as delay in tumor growth at 75 mg/kg, ip qd administered every other day started on day 14 for 5 days followed by compound readministration on day 27 measured on day 31 relative to control. Format: functional. The conditions noted are these: route intraperitoneal. A digest of the protocol:
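MDA-MB-231T tumor fragments implanted sc in female athymic nude mice and staged to about 125 mg. Dosing was ip in 10% DMSO in saline/Tween 80, with courses starting day 14 and again day 27. Groups had 8 treated animals and 16 controls. Growth delay (T-C/C) is the median days for treated vs control tumors to reach a predetermined size, normalized to control, as %.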

The test system of data set [7] is MDA-MB-231. Briefly: Antitumor activity against human MDA-MB-231 cells xenografted in athymic nude mouse assessed as delay in tumor growth at 50 mg/kg, ip qd administered on day 14 for 5 days followed by compound readministration on day 27 measured on day 31 relative to control. Format: functional. The settings on record: route intraperitoneal. The method, boiled down:
as §1

Data set [8] concerns MDA-MB-231. Briefly: Antitumor activity against human MDA-MB-231 cells xenografted in athymic nude mouse assessed as tumor growth inhibition at 50 mg/kg, ip bid administered every other day started on day 14 followed by compound readministration every other day started on day 27 measured on day 31 relative to control. Format: functional. The conditions noted are these: route intraperitoneal. The method, boiled down:
as §1

In data set [9] the test system is MDA-MB-231. Briefly: Antitumor activity against human MDA-MB-231 cells xenografted in athymic nude mouse assessed as tumor growth inhibition at 75 mg/kg, ip qd administered every other day started on day 14 for 5 days followed by compound readministration on day 27 measured on day 31 relative to control. Format: functional. The settings on record: route intraperitoneal. The method, boiled down: as §1

The subject of data set [10] is MDA-MB-231. Kind of data set: Antitumor activity against human MDA-MB-231 cells xenografted in athymic nude mouse assessed as tumor growth inhibition at 50 mg/kg, ip qd administered on day 14 for 5 days followed by compound readministration on day 27 measured on day 31 relative to control. Format: functional. The conditions noted are these: route intraperitoneal. A digest of the protocol: as §1

Data set [11] concerns Mus musculus. Briefly: Toxicity in athymic nude mouse xenografted in human MDA-MB-231 cells assessed as body weight loss at 75 mg/kg, ip qd administered every other day started on day 14 for 5 days followed by compound readministration on day 27 (reference value: 6.7%). Format: organism-based. More on the design: dose 75 mg/kg, route intraperitoneal. The settings on record: in vivo, 120 h.

Data set [12] has as its system Mus musculus. Briefly: Toxicity in athymic nude mouse xenografted in human MDA-MB-231 cells assessed as body weight loss at 50 mg/kg, ip qd administered on day 14 for 5 days followed by compound readministration on day 27 (reference value: 6.7%). Format: organism-based. More on the design: dose 50 mg/kg, route intraperitoneal. The settings on record: in vivo, 120 h.

Data set [13] has as its system MDA-MB-231. Briefly: Antitumor activity against human MDA-MB-231 cells xenografted in athymic nude mouse assessed as tumor free state at 50 mg/kg, ip bid administered every other day started on day 14 followed by compound readministration every other day started on day 27 measured on day 41. Format: functional, organism-based. The arrangement: dose 50 mg/kg. A digest of the protocol:
(§2)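 Female athymic nude mice carried sc MDA-MB-231T tumor fragments staged to about 125 mg. Compound was given ip as a solution in 10% DMSO in saline/Tween 80, with courses beginning day 14 and repeated from day 27. Groups had 8 animals, with 16 vehicle controls. Animals were scored as tumor-free on day 41.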

In data set [14] the test system is MDA-MB-231. Briefly: Antitumor activity against human MDA-MB-231 cells xenografted in athymic nude mouse assessed as tumor free state at 75 mg/kg, ip qd administered every other day started on day 14 for 5 days followed by compound readministration on day 27 measured on day 41. More on the design: dose 75 mg/kg. Format: functional, organism-based. The method, boiled down: as §2

Data set [15] has as its system MDA-MB-231. Kind of data set: Antitumor activity against human MDA-MB-231 cells xenografted in athymic nude mouse assessed as tumor free state at 75 mg/kg, ip qd administered on day 14 for 5 days followed by compound readministration on day 27 measured on day 41. Format: functional, organism-based. More on the design: dose 75 mg/kg. The method, boiled down:
as §2

Data set [16] deals with MDA-MB-231. Briefly: Antitumor activity against human MDA-MB-231 cells xenografted in athymic nude mouse assessed as tumor free state at 50 mg/kg, ip qd administered on day 14 for 5 days followed by compound readministration on day 27 measured on day 41. Format: functional, organism-based. The arrangement: dose 50 mg/kg. The method, boiled down:
as §2

A further data set deals with CAKI-1. Kind of data set: Cytotoxicity against human CAKI-1 cells assessed as growth inhibition after 48 hrs by SRB assay. Format: functional. The conditions noted are these: CAKI-1, 48 h. (In general: Sulforhodamine B stains cellular protein and so reports cell mass.)

Turning to `COc1ccc(N(C)c2nc(C)nc3c2CC(C)C3)cc1.Cl` (racemic), the “Ratio IC50” value in [1] was determined as 0.6.
Regarding `COc1ccc(N(C)c2nc(C)nc3c2CCC3)cc1.Cl`, the results for the LCK in the data set on MDA-MB-231 [2] and with MDA-MB-231 [3] were -1.3 and -1.1, respectively. The Activity result is “Non-toxic” in the data set on Mus musculus [4], “Non-toxic” with Mus musculus [5], 44% with MDA-MB-231 [6] and 27% with MDA-MB-231 [7]. Besides, the results for the T/C in the data set on MDA-MB-231 [8], in the data set on MDA-MB-231 [9] and in the data set with MDA-MB-231 [10] were 25%, 19% and 20%, respectively. Further, the figures for the “%max” value with Mus musculus [11] and in the data set on Mus musculus [12] were 9% and 7.7%, respectively. Further, the outcome in the data set on MDA-MB-231 [13], with MDA-MB-231 [14], in the data set with MDA-MB-231 [15] and with MDA-MB-231 [16] was Active. Moreover, in the data set on CAKI-1, the GI50 is below 10 nM.
